An excerpt weighted towards active compounds, which were near 3.7% of everything screened.
Kir21 block = inhibitors of mouse Kir2.1 inward-rectifier potassium channel | Inward rectifier potassium channel 2 (Mus musculus), P35561 | HEK293-Kir2.1, FluxOR thallium flux fluorescence; active compounds read low | B-score at 10 µM | 0.85% of 310,000 active;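 active = fluorescence ratio B-score at or below minus 3 SD of library scores, with starting-brightness B-score within 2 SD, cut at about -4.2 in these data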;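 also: channel flux triggered by added potassium and thallium sulfate stimulus; B-score of peak minus minimum fluorescence over baseline after thallium stimulus; more negative B-score means stronger Kir2.1 block with less thallium influx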
KCNQ1 pot = potentiators or activators of KCNQ1 channel, primary screen, cell-based, thallium flux, high-throughput; Potassium voltage-gated channel subfamily KQT member 1 (Homo sapiens), P51787; CHO-K1 KCNQ1, thallium flux FluxOR fluorescence; active compounds read high; B-score at 10 µM; 0.35% of 310,000 active;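 active = fluorescence ratio B-score, a plate-corrected score, at least three library SD, with initial intensity B-score within 5 SD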
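Assay system: CHO-K1 cells stably expressing KCNQ1. Medium: assay buffer for compound exposure, DMSO matched across wells. Timing: 37 °C overnight plating, 90-min dark dye load, 20-min compound pretreatment. Signal: kinetic FluxOR fluorescence, 10 s baseline plus 110 s post-stimulus.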
hERG rescue = hERG rescue from dofetilide block, primary screen, cell-based, CHO-hERG, FluxOR thallium flux, dofetilide IC70; Voltage-gated inwardly rectifying potassium channel KCNH2 (Homo sapiens), Q12809; dofetilide IC70 present; activation (rescue from dofetilide block), less the hit threshold, % at 10 µM; 0.51% of 310,000 active; AID 1511, 2009;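 active = activation above the mean of controls blocked by dofetilide plus 5 SD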;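 also: thallium influx through hERG after potassium depolarization seen as dye fluorescence rise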
KCNK9 inh = KCNK9 potassium channel inhibitors, primary screen, HEK293 cells, thallium flux; 1.2% of 310,000 active; B-score at 10 µM; Potassium channel subfamily K member 9 (Homo sapiens), Q9NPC2; FluxOR thallium flux fluorescence; active compounds read low;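 active = ratio B-score over 3 SD below the library mean, with starting fluorescence within 5 SD of its mean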;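 also: negative B-score means less thallium flux so channel inhibition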
Target sequence (Q9NPC2 whole entry, looked up): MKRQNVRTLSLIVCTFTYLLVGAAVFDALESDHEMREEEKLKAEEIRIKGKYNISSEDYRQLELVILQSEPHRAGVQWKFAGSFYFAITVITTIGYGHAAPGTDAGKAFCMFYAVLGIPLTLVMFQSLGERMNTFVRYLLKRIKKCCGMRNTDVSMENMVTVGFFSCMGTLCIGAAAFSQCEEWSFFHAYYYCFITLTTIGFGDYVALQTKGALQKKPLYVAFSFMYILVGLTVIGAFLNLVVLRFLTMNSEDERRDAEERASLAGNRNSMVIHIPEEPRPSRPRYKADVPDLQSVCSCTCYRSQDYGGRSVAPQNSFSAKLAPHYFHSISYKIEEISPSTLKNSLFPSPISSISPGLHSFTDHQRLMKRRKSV
KCNK3 inh = human KCNK3 channel inhibitors, primary screen, CHO cells, FluxOR thallium flux, B-score; FluxOR fluorescence; active compounds read low; AID 602410, 2012; Potassium channel subfamily K member 3 (Homo sapiens), O14649; 0.84% of 340,000 active; B-score at 10 µM;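 active = B-score under library mean minus 4 SD, starting fluorescence ratio at most library mean plus 5 SD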;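 also: more negative B-score means stronger inhibition of thallium flux through KCNK3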
KCNQ1 inh = inhibitors of human KCNQ1 channel, primary screen, cell-based, thallium flux, high-throughput; 1.3% of 310,000 active; Potassium voltage-gated channel subfamily KQT member 1 (Homo sapiens), P51787; CHO-K1 KCNQ1, FluxOR thallium flux fluorescence; active compounds read high; B-score at 10 µM;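 active = compounds whose thallium flux B-score, printed positive for inhibition, exceeds three library SD while starting fluorescence stays within three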;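 also: channel opened by potassium depolarization with thallium stimulus after 20 min compound exposure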
* hit, by the source's call; i = inactive; · = not tested or not shown.

SMILES	Kir21 block	KCNQ1 pot	hERG rescue	KCNK9 inh	KCNK3 inh	KCNQ1 inh
Cc1ccc(CCNC(=O)c2cc(S(=O)(=O)N3CCCC3)cn2C)cc1	1.18	i	-8.5	i	i	i
c1ccc(-c2noc(CN3CCN(C(c4ccccc4)c4ccccc4)CC3)n2)cc1	-0.11	i	-12.2	-7.15*	i	i
CCOC(=O)CNC(=O)CSc1nc(Cc2cccs2)nc2ccccc12	-2.8	i	5.2*	i	i	i
CCOC(=O)Cc1cc(=O)[nH]n(-c2ccccc2)c1=O	·	·	·	·	i	·
CCN1CCN(C(=O)c2cc(=O)c3cc(C)ccc3o2)CC1	0	i	-0.5	i	i	i
CC(C)CSC1=NSC2=NC(=O)/C(=C\c3cccs3)C(=N)N12	1.47	8*	-1.5	i	i	i
Cc1c(-c2ccccc2)sc2nc[nH]c(=S)c12	0.39	91*	29.8*	i	i	i
Cc1ccc(NC(=O)N(Cc2ccco2)Cc2cc3cc(C)cc(C)c3nc2Cl)cc1	0.32	i	-8.6	i	·	i
O=C(COC(=O)/C=C/c1cccc(C(F)(F)F)c1)NC1CCCCCC1	·	·	·	·	i	·
O=C(CS(=O)(=O)c1ccccc1)Nc1ncc([N+](=O)[O-])s1	0.07	i	-8.8	i	i	i
COc1ccc(C(=O)C2CCCN(Cc3cccn3-c3nccs3)C2)cc1OC (stereo unspecified)	-1.61	i	-15.0	i	i	i
COc1ccc(C(=O)/C=C/c2ccc(OCc3ccccc3)cc2)cc1CSCC(=O)O	-1.72	i	-27.2	i	i	i
Cc1onc(-c2ccccc2)c1C(=O)Nc1nc(-c2ccccc2)cs1	0.76	i	-5.1	i	i	6*
O=c1c2ccccc2c(C=NCCc2ccccc2)c(O)n1Cc1ccccc1	-0.22	i	-14.3	i	i	6*
CCOC(=O)c1c(C)[nH]c(C)c1C(=O)COC(=O)c1ccc(Cl)c(S(N)(=O)=O)c1	-1.64	i	-5.9	i	i	i
CCCCCC(=O)Nc1cccc(-c2nc3ncccc3o2)c1	-2.15	i	-18.0	-7.4*	i	i
COc1ccccc1-c1sc2ccccc2c1-c1ccc2c(c1)OCCO2	·	·	·	·	i	·
CC(C)(C)NC(=O)C(=O)NNC(=O)c1cccc(Br)c1	1.92	18*	23.4*	i	i	i
Cc1cc(C(C#N)c2ccc(Cl)cc2)c(Cl)cc1NC(=O)c1cc(I)cc(I)c1O (stereo unspecified)	-0.73	8*	-26.2	i	i	i
CCCc1noc2c1/C(=N\O)CC(CC(C)SCC)C2 (stereo unspecified)	-0.92	i	-4.3	-6.96*	i	i
COc1ccc([N+](=O)[O-])cc1N(CC(O)CN(CC(C)C)CC(C)C)S(=O)(=O)c1ccccc1 (stereo unspecified)	0.16	i	-7.7	-6.72*	i	i
OCCN1CCN(CC(O)COc2ccc(C34CC5CC(CC(C5)C3)C4)cc2)CC1 (stereo unspecified)	-4.44*	i	-20.8	i	i	i
CCOC(=O)c1ccc(Nc2nc(-c3cccnc3)nc3ccccc23)cc1	-0.74	i	-6.7	-7.06*	i	i
O=c1c2ccccc2c(C=NCc2ccccn2)c(O)n1-c1ccccc1	0.75	i	-3.2	i	i	i
O=S(=O)(/C(=C/c1ccc(C(F)(F)F)cc1)c1nc2ccccc2[nH]1)c1ccccc1	-7.58*	i	-19.0	i	i	i
SMILES	Kir21 block	KCNQ1 pot	hERG rescue	KCNK9 inh	KCNK3 inh	KCNQ1 inh
CCOc1ccc(-n2cc(-c3ccccc3)c3c(N4CCOCC4)ncnc32)cc1	0.27	i	-14.2	i	i	i
CC(C)CCNC(=O)CCc1nnc2n(CCCOC(C)C)c(=O)c3ccccc3n12	0.05	i	-5.4	i	i	i
Cc1cccc(Cn2c(C(=O)OC(C)C)cc3c2ccn3C)c1	-0.39	i	-17.4	i	i	6*
CCN1CCN(c2ccc(NC(=O)c3ccc(Cl)c(N4CCCC4=O)c3)cc2)CC1	-0.87	i	-5.6	i	i	i
CCCCOC(=O)c1ccc(NC(=O)/C=C/c2cccs2)cc1	-0.2	i	-13.5	i	i	13*
COc1ccc(C2CC(c3ccc([N+](=O)[O-])cc3)=NN2C(=O)c2ccccc2)cc1OC (stereo unspecified)	0.29	i	-4.4	-7.04*	i	i
O=C1CCc2cc(NS(=O)(=O)c3cc(F)ccc3F)cc3c2N1CC3	-0.02	i	-7.0	i	i	i
COc1ccc(CCNC(=O)c2cc(C(=O)c3cc(Cl)ccc3O)cn(CCc3ccc(OC)cc3)c2=O)cc1	0.36	i	-21.6	i	i	8*
O=C(Nc1nc(-c2ccncc2)cs1)c1ccco1	-0.42	i	-7.5	i	i	i
C(=C\c1ccco1)/C1=NN(c2ccccc2)C(c2ccco2)C1 (stereo unspecified)	-2.07	i	-15.2	i	i	i
O=C(/C=C/c1ccc2c(c1)OCO2)c1cccnc1	-5.23*	i	-7.4	i	i	i
CC(C)CCn1c(=S)[nH]c2ncccc2c1=O	1.68	10*	9.9*	i	i	i
O=C(c1cccc(S(=O)(=O)N2CCc3ccccc32)c1)N1CCc2ccccc2C1	·	·	·	·	-9.42*	·
Cc1cc(C)c(C(=O)N2CCCC(N3CCN(c4cccc(C(F)(F)F)c4)CC3)C2)o1 (stereo unspecified)	1.2	i	-15.9	i	i	i
Cc1cccc(C)c1NC(=O)COC(=O)CCC(=O)c1cccs1	0	i	-5.3	i	i	i
CCN(CC)S(=O)(=O)c1ccc(N2CCOCC2)c(NC(=O)C2=COCCO2)c1	-0.05	i	-10.6	i	i	i
CN1CCc2c(OCc3ccc(F)cc3)cccc2C1=O	-0.86	i	-15.3	i	i	i
Cc1c(C(=O)c2no[n+]([O-])c2C(=O)c2cnn(C)c2C)cnn1C	-0.01	i	-9.2	i	i	6*
